Results from ChEMBL document CHEMBL3085648, “Enhancement of kinase selectivity in a potent class of arylamide FMS inhibitors” (Bioorg Med Chem Lett, 2013).

Key:
[1] = molecular target: T1, Macrophage colony-stimulating factor 1 receptor (Mus musculus, UniProt P09581); assay: Inhibition of FMS in mouse BMDM cells; assay type: cell-based
T1 sequence (P09581 whole entry): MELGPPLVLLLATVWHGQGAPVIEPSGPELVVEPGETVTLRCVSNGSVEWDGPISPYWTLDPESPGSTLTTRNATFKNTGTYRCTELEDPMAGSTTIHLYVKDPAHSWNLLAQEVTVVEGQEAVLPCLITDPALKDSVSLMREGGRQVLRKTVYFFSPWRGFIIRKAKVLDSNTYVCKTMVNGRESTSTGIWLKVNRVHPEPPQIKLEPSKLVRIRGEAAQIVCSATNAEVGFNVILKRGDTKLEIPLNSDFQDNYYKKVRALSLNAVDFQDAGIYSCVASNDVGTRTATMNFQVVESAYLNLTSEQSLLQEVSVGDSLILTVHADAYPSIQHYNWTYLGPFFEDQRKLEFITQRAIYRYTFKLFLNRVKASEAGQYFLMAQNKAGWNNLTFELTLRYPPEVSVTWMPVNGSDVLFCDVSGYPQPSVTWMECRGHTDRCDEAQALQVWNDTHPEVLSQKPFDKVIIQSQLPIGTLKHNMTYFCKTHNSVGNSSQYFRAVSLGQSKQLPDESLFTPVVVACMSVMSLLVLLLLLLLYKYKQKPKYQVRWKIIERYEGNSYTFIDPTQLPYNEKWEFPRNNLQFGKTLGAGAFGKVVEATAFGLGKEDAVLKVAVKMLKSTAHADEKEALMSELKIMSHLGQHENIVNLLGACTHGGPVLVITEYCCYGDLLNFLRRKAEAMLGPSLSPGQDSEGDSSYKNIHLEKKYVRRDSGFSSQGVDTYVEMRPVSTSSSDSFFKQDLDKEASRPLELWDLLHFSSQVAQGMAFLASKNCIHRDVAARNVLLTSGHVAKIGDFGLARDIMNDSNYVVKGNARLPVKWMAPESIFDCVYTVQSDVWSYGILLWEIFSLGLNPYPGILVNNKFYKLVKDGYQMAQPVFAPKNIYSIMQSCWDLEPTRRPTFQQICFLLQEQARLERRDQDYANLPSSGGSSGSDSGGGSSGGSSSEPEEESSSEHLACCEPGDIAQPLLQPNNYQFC

[2] = Metabolic stability in human liver microsomes assessed as compound remaining after 10 mins; assay type: ADME; settings: liver microsomes, read-out: Stability
Summary of the method: (§1)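 Compound was incubated with human, mouse or rat liver microsomal preparations. Stability is the percent of compound remaining after 10 min.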

[3] = Metabolic stability in rat liver microsomes assessed as compound remaining after 10 mins; assay type: ADME; settings: read-out: Stability; summary of the method: as §1
[4] = Metabolic stability in mouse liver microsomes assessed as compound remaining after 10 mins; assay type: ADME, Microsome; settings: liver microsomes, read-out: Stability; summary of the method: as §1

| IC50 [1] [nM] | remaining at 10 min [2] [%] | remaining at 10 min [3] [%] | remaining at 10 min [4] [%] | Compound |
| --- | --- | --- | --- | --- |
| 59 | – | – | – | CC1(C)CC=C(c2cc(S(C)(=O)=O)ccc2NC(=O)c2nc(C#N)c[nH]2)CC1 |
| – | 11 | 13 | – | COCCN(C)C(C)(C)c1ccc(NC(=O)c2nc(C#N)c[nH]2)c(C2=CCC(C)(C)CC2)c1 |
| 54 | – | – | – | N#Cc1c[nH]c(C(=O)Nc2ccc(CCS(N)(=O)=O)cc2C2=CCCCC2)n1 |
| > 300 | – | – | – | N#Cc1cnc(C(=O)Nc2ccc(Cc3nnn[nH]3)cc2C2=CCCCC2)[nH]1 |
| 23 | – | – | – | N#Cc1cnc(C(=O)Nc2ccc(CCS(=O)(=O)NN)cc2C2=CCCCC2)[nH]1 |
| > 100 | – | – | – | CC1(C)CC=C(c2cc(Cc3nnn[nH]3)ccc2NC(=O)c2ncc(C#N)[nH]2)CC1 |
| 21 | – | – | – | CC1(C)CC=C(c2cc(CCS(=O)(=O)NN)ccc2NC(=O)c2nc(C#N)c[nH]2)CC1 |
| > 300 | – | – | – | CC1(C)CC=C(c2cc(C(=O)O)ccc2NC(=O)c2nc(C#N)c[nH]2)CC1 |
| – | 93 | 28 | 62 | CC1(C)CC=C(c2cc(C(C)(C)NCCS(C)(=O)=O)ccc2NC(=O)c2nc(C#N)c[nH]2)CC1 |
| – | 118 | 4 | 93 | N#Cc1c[nH]c(C(=O)Nc2ccc(CCS(=O)(=O)N3CCOCC3)cc2C2=CCCCC2)n1 |
| > 100 | – | – | – | CC1(C)CC=C(c2cc(CC(=O)NCCCO)ccc2NC(=O)c2ncc(C#N)[nH]2)CC1 |
| > 150 | – | – | – | N#Cc1cnc(C(=O)Nc2ccc(S(N)(=O)=O)cc2C2=CCCCC2)[nH]1 |
| 17 | – | – | – | CC1(C)CC=C(c2cc(C(C)(C)N3CCOCC3)ccc2NC(=O)c2nc(C#N)c[nH]2)CC1 |
| 1.8 | 46 | – | 2 | N#Cc1cnc(C(=O)Nc2ccc(CCN3CCOCC3)cc2C2=CCCCC2)[nH]1 |
| 32 | – | – | – | CC1(C)CC=C(c2cc(C(N)=O)ccc2NC(=O)c2nc(C#N)c[nH]2)CC1 |
| 21 | – | – | – | CN(CCS(C)(=O)=O)C(C)(C)c1ccc(NC(=O)c2nc(C#N)c[nH]2)c(C2=CCC(C)(C)CC2)c1 |

| IC50 [1] [nM] | remaining at 10 min [2] [%] | remaining at 10 min [3] [%] | remaining at 10 min [4] [%] | Compound |
| --- | --- | --- | --- | --- |
| 18 | 74 | – | 41 | CC1(C)CC=C(c2cc(CCO)ccc2NC(=O)c2ncc(C#N)[nH]2)CC1 |
| > 150 | – | – | – | CC1(C)CC=C(c2cc(S(N)(=O)=O)ccc2NC(=O)c2nc(C#N)c[nH]2)CC1 |
| 34 | – | – | – | N#Cc1c[nH]c(C(=O)Nc2ccc(C(N)=O)cc2C2=CCCCC2)n1 |
| – | 104 | 39 | – | CN(C)CCOC(C)(C)c1ccc(NC(=O)c2ncc(C#N)[nH]2)c(C2=CCC(C)(C)CC2)c1 |
| – | 66 | – | 49 | CC1(C)CC=C(c2cc(CCN3CCOCC3)ccc2NC(=O)c2ncc(C#N)[nH]2)CC1 |
| 32 | 66 | 47 | 61 | CC(C)(O)Cc1ccc(NC(=O)c2nc(C#N)c[nH]2)c(C2=CCCCC2)c1 |
| 130 | – | – | – | CN(C)C(=O)c1ccc(NC(=O)c2nc(C#N)c[nH]2)c(C2=CCC(C)(C)CC2)c1 |
| 210 | – | – | – | N#Cc1c[nH]c(C(=O)Nc2ccc(S(=O)(=O)N3CCOCC3)cc2C2=CCCCC2)n1 |
| 20 | 71 | – | 5 | N#Cc1cnc(C(=O)Nc2ccc(CN3CCOCC3)cc2C2=CCCCC2)[nH]1 |
| > 150 | – | – | – | CC(O)c1ccc(NC(=O)c2ncc(C#N)[nH]2)c(C2=CCC(C)(C)CC2)c1 (configuration not stated) |
| 86 | 109 | 5 | – | CC1(C)CC=C(c2cc(CCS(N)(=O)=O)ccc2NC(=O)c2nc(C#N)c[nH]2)CC1 |
| – | 83 | 19 | – | N#Cc1c[nH]c(C(=O)Nc2ccc(CCC(=O)O)cc2C2=CCCCC2)n1 |
| > 300 | – | – | – | CC1(C)CC=C(c2cc(-c3nnn[nH]3)ccc2NC(=O)c2ncc(C#N)[nH]2)CC1 |
| – | 101 | 2 | 79 | CC1(C)CC=C(c2cc(CN3CCN(CCO)CC3)ccc2NC(=O)c2nc(C#N)c[nH]2)CC1 |
| 33 | – | – | – | CC1(C)CC=C(c2cc(C(C)(C)CO)ccc2NC(=O)c2nc(C#N)c[nH]2)CC1 |
